In the library only some 2.3% were active in any assay of this set; here they are far more common.
STEP block: inhibitors of human striatal-enriched phosphatase STEP. inhibition, % at 20 µM. recombinant STEP, OMFP fluorogenic substrate, fluorescence. actives 0.25% (n = 360,000). P54829;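 active means inhibition at 20 µM, scaled per plate between control wells, above about 37%, limit read from the data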
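System: isolated STEP enzyme; schedule: 20 min enzyme reaction at room temperature, protected from light; medium: Bis-Tris buffer pH 6.0, 2.5 mM DTT, 0.005% Tween 20; signal: fluorescence, 480/540 nm; dosing: single compound dose of 20 µM, 1% DMSO final; also added: OMFP substrate, 25 µM final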
LMPTP block: LMPTP (human) inhibition; P24666; recombinant LMPTP-A, OMFP fluorogenic substrate, fluorescence intensity; inhibition, % at 20 µM; actives 0.22% (n = 360,000); AID 651560;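 active means compounds that cut the enzyme signal by at least half of the control window in the single-dose screen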
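Test system: LMPTP-A phosphatase enzyme; input: 0.625 nM LMPTP-A final; reagent: OMFP substrate, 400 µM final; compound dosing: 20 µM single dose, 3% DMSO; incubation: 50 min dark incubation at room temperature; measured by: endpoint fluorescence intensity from OMFP dephosphorylation; measure: % inhibition relative to no-enzyme and uninhibited control wells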
SUMO1-SIM PPI: SUMO1-SIM interaction modulation | P63165 | SUMO1 binding to a labelled peptide, TR-FRET, 1 h | inhibition, % at 20 µM | actives 0.33% (n = 360,000) | AID 602429; in the data active means inhibition above about 37%
NadD block: inhibitors of Staphylococcus aureus NadD; purified NadD enzyme, colorimetric absorbance read-out; inhibition, % at 20 µM; actives 0.78% (n = 360,000); in the data active means inhibition above about 26%
DNMT1 block: DNMT1 (human) enzyme inhibition; AID 588458; P26358; actives 0.83% (n = 360,000); inhibition (reported as % activation of signal), % at 10 µM; DNMT1 molecular beacon, Hinp1I cleavage, fluorescence; in the data active means inhibition above about 50%
Scp-1 inhibitor: inhibitors of human Scp-1 phosphatase; Q9GZU7; Recombinant Scp1, phosphopeptide, malachite green phosphate absorbance; inhibition, % at 20 µM; actives 0.88% (n = 340,000); AID 493091;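 active means inhibition above about 50% at 20 µM, limit read from the data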
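System: truncated SCP-1 phosphatase (76-261aa); medium: Tris acetate buffer pH 5.5 with MgCl2 and Tween-20; incubation: 45 min room-temperature reaction, 5 min colour, 30 min stabiliser; compound: single 20 µM dose, 1% DMSO; reagent: Phosphorylated 17-residue peptide substrate; read-out: % inhibition at 20 µM; technique: colorimetric free-phosphate detection, absorbance 630 nm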
Scp-1 conf: Scp-1 (human) inhibition, single-dose confirmed; shares compounds with Scp-1 inhibitor; recombinant SCP-1 catalytic domain, phosphate release, malachite green absorbance; inhibition, % at 20 µM; actives 61% (n = 2,500)
Scp-1 MG ctr: colorimetric interference in Scp-1 counter-screen; shares compounds with Scp-1 inhibitor; Colorimetric interference counterscreen, malachite green absorbance 630 nm; apparent inhibition (interference), % at 20 µM; 2,500 tested, under 10 active; AID 540313;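 further: compounds added after enzyme reaction finished so only phosphate colour detection is probed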
Scp-1 Tm shift: validation of human Scp-1 inhibitors by thermal shift binding; shares compounds with Scp-1 inhibitor; Recombinant SCP1, Sypro Orange thermal shift Tm; thermal shift relative to vanadate control, % at 40 µM; actives 25% (n = 1,500);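 active means substances whose mean melting-temperature shift, as a percentage of the reference inhibitor's shift, reaches about 5.3%, limit read from the data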
DNMT1 inh conf: confirmation of human DNMT1 inhibitors; actives 8% (n = 2,300); shares compounds with DNMT1 block; inhibition, % at 10 µM; DNMT1 molecular beacon HinP1I cleavage, fluorescence;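 active means average inhibition of at least 30% in the single-concentration confirmation test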
DNMT1 interf: counter-screen for DNMT1 inhibitors: spectral interference. shares compounds with DNMT1 block. DNMT1 molecular beacon spectral interference counterscreen, fluorescence 485/520. activation (fluorescence interference), % at 10 µM. actives 1% (n = 2,300). AID 602387;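 active means activation of at least 30% at 10 µM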;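 further: DNMT1 catalytic domain with a HinP1I cleavage step and a FAM/dabcyl DNA beacon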
Of the large screens only hits and unclear results are named; the others gave an inactive call (follow-up assays come after a bar, where shown).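 How the source made its calls, unless noted: active means inhibition of at least 30% at 20 µM; inactive means the rest.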

O=C(COC(=O)c1ccc(Br)o1)NCc1ccco1	DNMT1 block 58, Scp-1 inhibitor 74 | Scp-1 conf 65 | Scp-1 MG ctr inactive | Scp-1 Tm shift inactive | DNMT1 inh conf inactive | DNMT1 interf inactive
COc1cccc(OCC(=O)NNC(=O)c2ccc3ccccc3c2)c1	none
Cc1ccc2c(CC(=O)OCc3cc(=O)n4c(n3)sc3ccccc34)coc2c1	DNMT1 block 105, Scp-1 inhibitor 66 | Scp-1 conf 68 | Scp-1 MG ctr inactive | Scp-1 Tm shift inactive | DNMT1 inh conf inactive | DNMT1 interf inactive
C=C(C)CCOC(=O)C(CC(=O)O)NCc1ccco1 (centres undefined)	DNMT1 block 63, Scp-1 inhibitor 86 | Scp-1 conf 67 | Scp-1 MG ctr inactive | Scp-1 Tm shift inactive | DNMT1 inh conf inactive | DNMT1 interf inactive
O=C(Nc1ccc2c(c1)OCO2)c1cc(C2CCCCN2C(=O)c2ccc(Cl)cc2)on1 (centres undefined)	none (no result: Scp-1 inhibitor)
O=C(COC(=O)/C=C/c1ccco1)NCc1ccccc1Cl	none
Nc1c(C(=O)Nc2ccc(S(=O)(=O)N3CCCC3)cc2)sc2nc3ccc(OC(F)(F)F)cc3cc12	none
COc1cc2ccc(CC(N)=O)cc2cc1OC	DNMT1 block 51.8 (no result: Scp-1 inhibitor) | DNMT1 inh conf inactive | DNMT1 interf inactive
C/C(=N\OCc1nc2ccccc2c(=O)n1/N=C/c1cc(C)cc([N+](=O)[O-])c1O)c1ccccc1	none
O=C(N/N=C/c1ccc(-c2ccccc2C(=O)O)o1)c1cccs1	DNMT1 block 63, Scp-1 inhibitor 52 | Scp-1 conf 71 | Scp-1 MG ctr inactive | Scp-1 Tm shift 6.5 | DNMT1 inh conf inactive | DNMT1 interf inactive
Cc1ccc(NC(=O)CCCCCCCCCCC2COCCO2)c(C)c1 (centres undefined)	none
O=C(CSc1nccc(=O)[nH]1)N1N=C2/C(=C/c3ccco3)CCCC2C1c1ccco1 (centres undefined)	DNMT1 block 76, Scp-1 inhibitor 60 | Scp-1 conf 65 | Scp-1 MG ctr inactive | Scp-1 Tm shift inactive | DNMT1 inh conf inactive | DNMT1 interf inactive
Cc1cc(/C=C\c2nc(O)c([N+](=O)[O-])c(=O)[nH]2)c(C)n1-c1ccccc1	DNMT1 block 74, Scp-1 inhibitor 68 | Scp-1 conf 71 | Scp-1 MG ctr inactive | Scp-1 Tm shift inactive | DNMT1 inh conf inactive | DNMT1 interf inactive
CCc1ccccc1NC(=O)COc1ccc2oc(-c3ccc(OC)cc3)cc(=O)c2c1	DNMT1 block 67.7, Scp-1 inhibitor 73.6 | Scp-1 conf 59.1 | Scp-1 MG ctr inactive | Scp-1 Tm shift inactive | DNMT1 inh conf inactive | DNMT1 interf inactive
Cc1ccc(S(=O)(=O)/N=C2/NC(=O)/C(=C/c3ccc(Br)o3)S2)cc1	DNMT1 block 85, Scp-1 inhibitor 56 | Scp-1 conf 54 | Scp-1 MG ctr inactive | Scp-1 Tm shift 14 | DNMT1 inh conf inactive | DNMT1 interf inactive
C[C@@H]1CCCCO[C@@H](CN(C)S(=O)(=O)c2cccs2)[C@@H](C)CN([C@H](C)CO)C(=O)c2cc(NS(=O)(=O)c3ccccc3)ccc2O1	none (no result: Scp-1 inhibitor)
CC(C)CNc1ncnc2c1ncn2[C@H]1CN(Cc2ccc3c(c2)OCO3)C[C@@H](CO)O1	none (no result: Scp-1 inhibitor)
CC(C)OC(=O)CC1C(=O)NCCN1C(=S)NC(=O)CCc1ccccc1 (centres undefined)	none | Scp-1 conf inactive | Scp-1 MG ctr inactive
N#Cc1cccc(C(=O)C(=O)N2CCN(C(=O)OCc3ccccc3)CC2)c1	none (no result: STEP block, NadD block, DNMT1 block, Scp-1 inhibitor)
O=c1cc(CSc2nnc(-c3cccs3)n2Cc2ccccc2)nc2sc3ccccc3n12	DNMT1 block 95.9, Scp-1 inhibitor 74.6 | Scp-1 conf 68.1 | Scp-1 MG ctr inactive | Scp-1 Tm shift inactive | DNMT1 inh conf inactive | DNMT1 interf inactive
CCCN(CC(=O)Nc1ccccc1C)C(=O)C1CCN(S(=O)(=O)c2ccc(C)c(C)c2)CC1	none (no result: Scp-1 inhibitor)
C=C(C)C(=O)Nc1cccc(C2=NOC3(C2)C[C@@H](C(N)=O)N(C(=O)c2cc([N+](=O)[O-])cc([N+](=O)[O-])c2)C3)c1 (some centres undefined)	SUMO1-SIM PPI 45.6, DNMT1 block 86.7, Scp-1 inhibitor 61.3 | Scp-1 conf 49.4 | Scp-1 MG ctr inactive | Scp-1 Tm shift inactive | DNMT1 inh conf inactive | DNMT1 interf inactive
Cc1ccc(NC(=O)CN2C(=O)N/C(=C/c3cc(C)n(-c4ccc(C(=O)O)cc4)c3C)C2=O)cc1	DNMT1 block 67, Scp-1 inhibitor 63 | Scp-1 conf 54 | Scp-1 MG ctr inactive | Scp-1 Tm shift inactive | DNMT1 inh conf inactive | DNMT1 interf inactive
COCCN1C(=O)CCC1(C)c1nnnn1-c1ccc2ccccc2c1 (centres undefined)	none (no result: STEP block, NadD block, DNMT1 block, Scp-1 inhibitor)
CC(=O)Nc1ccc(NC(=O)CSc2nnc(-c3cccs3)n2N)cc1	none
CCn1c(SCC(=O)OC)nc2sc3c(c2c1=O)CCC3	DNMT1 block 70, Scp-1 inhibitor 57 | Scp-1 conf 64 | Scp-1 MG ctr inactive | Scp-1 Tm shift inactive | DNMT1 inh conf inactive | DNMT1 interf inactive
CC(C)[C@H](NC(=O)c1ccccc1)C(=O)OCC(=O)N1CC2(C)CC1CC(C)(C)C2 (some centres undefined)	none
COc1ccc(-c2ccc(C(=O)NCc3ccncc3)c3occc23)c(C)c1	none (no result: Scp-1 inhibitor)
Cc1ccccc1C1NC(=O)c2ccccc2O1 (centres undefined)	DNMT1 block 75 | DNMT1 inh conf inactive | DNMT1 interf inactive
O=C(COC(=O)c1ccccc1Nc1cccc(C(F)(F)F)c1)NCc1ccco1	DNMT1 block 91, Scp-1 inhibitor 77 | Scp-1 conf 53 | Scp-1 MG ctr inactive | Scp-1 Tm shift 5.3 | DNMT1 inh conf inactive | DNMT1 interf inactive
Cc1ccc2nc(NC(=O)c3ccc(-c4nc5ccccc5s4)s3)sc2c1	SUMO1-SIM PPI 44, DNMT1 block 78, Scp-1 inhibitor 98 | Scp-1 conf 83 | Scp-1 MG ctr inactive | Scp-1 Tm shift inactive | DNMT1 inh conf inactive | DNMT1 interf inactive
CCCc1ccc2oc(C(=O)N3CCC(N4CCCC(O)C4)CC3)c(C)c2c1 (centres undefined)	none
N=C1/C(=C/c2ccc(Br)o2)C(=O)N=C2SC(CC(=O)N3CCCC3)=NN12	SUMO1-SIM PPI 57, DNMT1 block 66, Scp-1 inhibitor 88 | Scp-1 conf 58 | Scp-1 MG ctr inactive | Scp-1 Tm shift 8.1 | DNMT1 inh conf inactive | DNMT1 interf inactive
